Each structure is given as a SMILES string.

Holding throughout (assay type): functional
The test system of experiment [1] is Rattus norvegicus. Description: Conditioned avoidance response in rats after oral administration. In a few lines:
(§1)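 Wistar rats (120-130 g) trained in a shuttle box to cross on a 5-s buzzer; failure within 1 s after the buzzer gave a mild shock. Only well-conditioned animals were used, in groups of five, dosed orally 1 h 50 min before testing. After 10-min habituation they were tested for 20 min. Blockade = shocks received as % of stimuli; EDmin reported.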

The subject of experiment [2] is Mus musculus. Description: Tested for the apomorphine climbing behavior in mice after oral administration. In a few lines: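 Female TO mice (20-25 g), groups of eight, dosed orally with compound or vehicle, then habituated 60 min in wire-mesh cylinders. Apomorphine 2.5 mg/kg sc given; from 10 min later, climbing scored 0-4 (paws on cage) at 5-min intervals for 20 min.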

The test system of experiment [3] is Rattus norvegicus. Description: Compound was tested for the Conditioned avoidance response (CAR) in rats after oral administration; ip administration.
Experiment [4] has as its system Rattus norvegicus. Description: Compound was tested for the presence of catalepsy (CAT) in rats after oral administration; ip administration.
Experiment [5] deals with Rattus norvegicus. Description: Percent change in serum prolactin in adult male Dawley rats after intraperitoneal administration. In a few lines:
(§2)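 Adult male Sprague-Dawley rats, groups of 10, given compound in 0.5% lactic acid or vehicle ip 2 h before decapitation. Trunk blood clotted at 4 °C and centrifuged. Serum prolactin measured by NIAMDD radioimmunoassay kit against rat prolactin reference NIAMDD-RP-1. Result expressed as % change from controls run in the same experiment. Means compared by Student's test.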

The subject of experiment [6] is Rattus norvegicus. Description: Tested for the presence of catalepsy(CAT) in rats after oral administration. Summed up:
(§3)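 Wistar rats (180-190 g), groups of eight, compound given orally in distilled water or 0.5% carboxymethyl cellulose. Front paws placed on a 1.5 cm rod 7 cm high at 0.5, 1, 1.5, 2, 3, 4 and 5 h; time held recorded up to 20 min and scored 0-5. Maximum score per animal summed (group maximum 40); EDmin = lowest dose exceeding a threshold score.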

The subject of experiment [7] is Rattus norvegicus. Description: Tested for the amphetamine induced stereotyped behavior in rats after oral administration. Summed up: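 Wistar rats, groups of eight, given d-amphetamine sulfate 10 mg/kg ip 1 h after test compound. Stereotypy scored 1-8 at eight time points up to 4 h, and the group mean taken at each time. EDmin = lowest dose reducing stereotypy by more than 25% versus amphetamine-treated controls.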

Experiment [8] is filed under the species Rattus norvegicus. Description: Compound was tested for the Conditioned avoidance response (CAR) in rats. In a few lines: as §1
For experiment [9], the system named is Rattus norvegicus. Description: % change in serum prolactin in adult male Dawley rats after intraperitoneal administration. Summed up:
as §2

Experiment [10] concerns Rattus norvegicus. Description: Compound was tested for the presence of catalepsy (CAT) in rats after oral administration. Summed up:
as §3

Experiment [11] is filed under the species Rattus norvegicus. Description: Compound was tested for the % change in serum prolactin in adult male Dawley rats.(not significant). Summed up: as §2

In the case of `C[C@@H]1C[C@@H]2c3cccc4[nH]cc(c34)C[C@H]2N(C)C1`, the EDmin in experiment [1] is over 40 mg/kg.
Turning to `CSc1[nH]c2cc(O)cc3c2c1C[C@@H]1[C@@H]3C=C(C)CN1C`, the EDmin in experiment [2], in experiment [3] and in experiment [4] was 25 mg/kg throughout. Moreover, the Change in [5] is given as -50%.
In the case of `CSc1[nH]c2cccc3c2c1C[C@@H]1[C@@H]3C[C@@H](C)CN1C`, the EDmin in experiment [2] stood at 40 mg/kg; in experiment [6], 20 mg/kg; in [1], 5 mg/kg; in experiment [7] it was 5 mg/kg. Besides, in [5], the Change amounted to 570%.
Consider `CCSc1[nH]c2cccc3c2c1C[C@@H]1[C@@H]3C=C(C)CN1C`, for which the EDmin is over 100 mg/kg in experiment [2], 40 mg/kg in experiment [6] and 25 mg/kg in experiment [1]. For the same molecule, the Change in [5] came out at 67%.
As for `CSc1[nH]c2cccc3c2c1C[C@@H]1[C@@H]3C=C(CO)CN1C`, the figures for the EDmin in experiment [2], in [3] and in [4] were over 25 mg/kg, 6 mg/kg and 12.5 mg/kg, respectively. Moreover, the Change in [5] is 481%.
Turning to `CSc1[nH]c2cccc3c2c1C[C@@H]1[C@@H]3C[C@H](C)CN1C`, the EDmin in [2] was over 25 mg/kg; in experiment [1], 40 mg/kg. In addition, the Change in experiment [5] is listed as 63%.
For `CCN1CC(C)=C[C@@H]2c3cccc4[nH]c(SC)c(c34)C[C@H]21` the same measures were 100 mg/kg, 25 mg/kg and -65%.
In the case of `CC1=C[C@@H]2c3cccc4[nH]c(Sc5ccccc5)c(c34)C[C@H]2N(C)C1`, the EDmin is 25 mg/kg in experiment [2], 10 mg/kg in experiment [6], 2.5 mg/kg in [1] and 20 mg/kg in [7]. For the same molecule, the Change in [5] was 141%.
In the case of `CCCSc1[nH]c2cccc3c2c1C[C@@H]1[C@@H]3C[C@@H](C)CN1C`, the EDmin in [1] was over 50 mg/kg. Further, the Change in experiment [5] is on record as 76%.
`CC1=C[C@@H]2c3cccc4[nH]c([S+](C)[O-])c(c34)C[C@H]2N(C)C1` (stereo partly specified): the EDmin in experiment [2] is over 100 mg/kg; in [1], over 50 mg/kg. The Change in experiment [5] is reported as 98%.
For the molecule `CC1=C[C@@H]2c3cccc4[nH]c(SC(C)C)c(c34)C[C@H]2N(C)C1`, the EDmin in experiment [8] amounted to 2.5 mg/kg; in experiment [1] it was 10 mg/kg; in experiment [7], 10 mg/kg. Further, the Change in [5] is recorded as 132%.
On to `CCCCCCSc1[nH]c2cccc3c2c1C[C@@H]1[C@@H]3C=C(C)CN1C`, for which the EDmin in [2] is over 100 mg/kg; in experiment [1], 50 mg/kg. In addition, the Change in [5] is on record as -4%.
In the case of `CC1=C[C@@H]2c3cccc4[nH]c(Sc5ccc(Cl)cc5)c(c34)C[C@H]2N(C)C1`, the EDmin is over 100 mg/kg in [2] and 100 mg/kg in experiment [1].
With `CC1=C[C@@H]2c3cccc4[nH]c(S(C)(=O)=O)c(c34)C[C@H]2N(C)C1`, the EDmin was over 100 mg/kg in experiment [2] and over 50 mg/kg in experiment [1]. Moreover, the Change in experiment [9] came to 30%.
`CCCN1CC(C)=C[C@@H]2c3cccc4[nH]c(SC)c(c34)C[C@H]21` registered an EDmin in experiment [2] of over 50 mg/kg. For the same molecule, the Change in [5] is on record as -74%.
Take `COc1ccc(Sc2[nH]c3cccc4c3c2C[C@@H]2[C@@H]4C=C(C)CN2C)cc1`: the EDmin in [2] was over 100 mg/kg; in [1] it was over 80 mg/kg. Further, the Change in [9] was 31%.
In experiment [1], `C[C@H]1C[C@@H]2c3cccc4[nH]cc(c34)C[C@H]2N(C)C1` gave an EDmin of over 50 mg/kg.
In turn, `CCCSc1[nH]c2cccc3c2c1C[C@@H]1[C@@H]3C=C(C)CN1C` showed an EDmin in [2] of over 50 mg/kg.
As for `C[C@H]1C[C@@H]2c3cccc4[nH]c(Sc5ccccc5)c(c34)C[C@H]2N(C)C1`, the EDmin in [2] and in experiment [1] was over 50 mg/kg throughout. The Change in experiment [5] was 15%.
As to `CSc1c2c3c(cccc3n1CO)[C@H]1C=C(C)CN(C)[C@@H]1C2`, the EDmin in experiment [2] was over 100 mg/kg; in [1], 20 mg/kg; in experiment [10], 80 mg/kg. In experiment [5], the Change was determined as 91%.
For `CSc1[nH]c2cccc3c2c1C[C@H]1NCC(C)=C[C@H]31`, the EDmin was 50 mg/kg in experiment [2] and over 50 mg/kg in [1]. For the same molecule, in experiment [9], the Change is 24%.
With `CSc1[nH]c2cccc3c2c1C[C@@H]1[C@@H]3C=C(C)CN1C`, the EDmin in [2] worked out at 50 mg/kg; in experiment [6] it was 10 mg/kg; in [1] it was 2.5 mg/kg; in experiment [7] it was 5 mg/kg. Moreover, the Change in [5] amounted to 532%.
`CCCN1C[C@H](C)C[C@@H]2c3cccc4[nH]c(SC)c(c34)C[C@H]21` yielded an EDmin in experiment [1] of over 50 mg/kg.
Take `CSc1c2c3c(cccc3n1C)[C@H]1C=C(C)CN(C)[C@@H]1C2`: the EDmin in experiment [2] and in experiment [1] was 100 mg/kg each time. For the same molecule, the Change in experiment [11] is recorded as -23%.
For the molecule `CC1=C[C@@H]2c3cccc4[nH]c(SCc5ccccc5)c(c34)C[C@H]2N(C)C1`, the values for the EDmin in [2], in experiment [6] and in experiment [1] were 100 mg/kg, 80 mg/kg and 25 mg/kg, respectively. Further, in [9], the Change is reported as -9%.
Take `C[C@@H]1C[C@@H]2c3cccc4[nH]c(Sc5ccccc5)c(c34)C[C@H]2N(C)C1`: the EDmin came to 10 mg/kg in [8], 20 mg/kg in [1] and 20 mg/kg in [7]. In addition, the Change in experiment [5] worked out at 106%.
Turning to `CN(C)CCCN1c2ccccc2Sc2ccc(Cl)cc21` [CHLORPROMAZINE], the EDmin in experiment [1] and in experiment [10] was 10 mg/kg in each case.
Turning to `CN1CCN(C2=Nc3cc(Cl)ccc3Nc3ccccc32)CC1` [CLOZAPINE], the EDmin in experiment [2] was found to be 20 mg/kg; in [1], 30 mg/kg; in [7], 40 mg/kg; in experiment [10], 80 mg/kg. The Change in experiment [5] worked out at 1.6%.
Turning to `O=C(CCCN1CCC(O)(c2ccc(Cl)cc2)CC1)c1ccc(F)cc1` [HALOPERIDOL], the EDmin in [2] amounted to 1 mg/kg; in experiment [1] it was 0.5 mg/kg; in experiment [10], 0.5 mg/kg. Moreover, the Change in experiment [5] amounted to 1413%.

Source of the values: ChEMBL document CHEMBL1126632, “Synthesis and dopamine antagonist activity of 2-thioether derivatives of the ergoline ring system” (J Med Chem, 1993).
